The values that follow come from ChEMBL document CHEMBL4321820, “Identification and Optimization of Mechanism-Based Fluoroallylamine Inhibitors of Lysyl Oxidase-like 2/3” (J Med Chem, 2019).

As usually defined, the IC50 is the concentration that inhibits the measured activity by half. Broadly, the bioavailability is the share of a dose that reaches the circulation, judged against a reference dose that is usually intravenous. Read a high bioavailability as good availability.

The source made the active and inactive calls. No cut-off for these calls is given here.

Series [1] has as its target T1, Lysyl oxidase homolog 2 (Homo sapiens, UniProt Q9Y4K0).
T1 sequence (Q9Y4K0 whole entry): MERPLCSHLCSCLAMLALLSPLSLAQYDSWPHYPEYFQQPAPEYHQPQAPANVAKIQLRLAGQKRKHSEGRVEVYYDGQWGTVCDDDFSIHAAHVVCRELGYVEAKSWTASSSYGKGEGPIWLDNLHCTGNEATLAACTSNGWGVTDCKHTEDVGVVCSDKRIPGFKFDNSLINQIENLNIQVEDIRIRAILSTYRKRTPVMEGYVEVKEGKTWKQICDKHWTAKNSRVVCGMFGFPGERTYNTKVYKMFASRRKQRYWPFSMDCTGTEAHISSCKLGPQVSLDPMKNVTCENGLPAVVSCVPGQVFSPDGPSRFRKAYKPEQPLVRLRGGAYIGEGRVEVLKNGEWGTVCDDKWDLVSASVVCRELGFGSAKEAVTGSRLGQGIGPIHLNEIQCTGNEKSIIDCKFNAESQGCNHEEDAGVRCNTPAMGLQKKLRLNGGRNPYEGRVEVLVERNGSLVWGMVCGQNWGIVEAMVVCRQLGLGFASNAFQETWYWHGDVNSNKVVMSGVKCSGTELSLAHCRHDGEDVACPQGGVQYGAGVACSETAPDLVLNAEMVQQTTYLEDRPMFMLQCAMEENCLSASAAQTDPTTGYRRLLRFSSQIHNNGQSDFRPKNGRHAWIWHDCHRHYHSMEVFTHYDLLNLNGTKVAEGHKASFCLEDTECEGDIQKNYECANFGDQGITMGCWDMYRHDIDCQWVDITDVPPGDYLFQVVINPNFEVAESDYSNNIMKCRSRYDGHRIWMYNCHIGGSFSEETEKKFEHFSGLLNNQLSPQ
In words: Inhibition of recombinant human LOXL2 assessed as inhibition of collagen cross linking compound replenishment for 5 days and measured on day 7 by UPLC-ESI-MS/MS analysis.

In series [2] the target is T1, Lysyl oxidase homolog 2. In words: Inhibition of LOXL2 in human IMR90 cells using putrescine as substrate preincubated with enzyme for 30 mins followed by substrate addition and measured every 2.5 mins for 30 mins by Amplex-Red oxidation assay. It counts as cell-based. The procedure, abridged: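 IMR90 fibroblasts grown in MEM/10% FBS to 80% confluence, then 48-72 h in phenol-red-free 0.1% FBS medium. Conditioned medium concentrated 40-fold (10 kDa). LOX and LOXL2 separated on a 50 kDa filter in 6 M urea/borate, then diluted back to 1.2 M urea. Preincubated 30 min at 37 °C with compound; Amplex Red/HRP/putrescine readout every 2.5 min over 30 min.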

Series [3] in a line: Oral bioavailability in mouse. It counts as ADME, organism-based. The conditions noted are these: in vivo.
In another series the target is T2, Lysyl oxidase homolog 4 (Homo sapiens, UniProt Q96JB6).
T2 sequence (Q96JB6 whole entry): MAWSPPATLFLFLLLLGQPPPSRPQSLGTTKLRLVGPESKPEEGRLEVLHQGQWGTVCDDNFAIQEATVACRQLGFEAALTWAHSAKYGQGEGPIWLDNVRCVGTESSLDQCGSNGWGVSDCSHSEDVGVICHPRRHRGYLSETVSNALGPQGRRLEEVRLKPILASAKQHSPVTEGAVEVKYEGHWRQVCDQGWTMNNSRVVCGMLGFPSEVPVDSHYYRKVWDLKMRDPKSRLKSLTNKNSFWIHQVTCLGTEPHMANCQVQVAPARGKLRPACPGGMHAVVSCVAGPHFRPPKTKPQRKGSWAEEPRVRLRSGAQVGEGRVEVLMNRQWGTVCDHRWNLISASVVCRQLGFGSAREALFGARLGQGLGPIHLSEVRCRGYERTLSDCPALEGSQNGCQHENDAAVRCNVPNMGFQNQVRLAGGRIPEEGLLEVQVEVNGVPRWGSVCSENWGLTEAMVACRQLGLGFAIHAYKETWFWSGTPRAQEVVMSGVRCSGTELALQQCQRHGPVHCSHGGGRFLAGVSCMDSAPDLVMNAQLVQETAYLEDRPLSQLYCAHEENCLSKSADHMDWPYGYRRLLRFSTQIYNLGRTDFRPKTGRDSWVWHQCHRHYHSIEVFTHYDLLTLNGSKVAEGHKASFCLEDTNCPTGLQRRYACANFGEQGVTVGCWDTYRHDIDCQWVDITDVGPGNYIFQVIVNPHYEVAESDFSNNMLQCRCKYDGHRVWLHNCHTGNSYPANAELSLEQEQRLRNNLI
Briefly: Inhibition of recombinant human LOXL4 using putrescine as substrate preincubated with enzyme for 30 mins followed by substrate addition and measured every 2.5 mins for 30 mins by Amplex-Red oxidation assay. The procedure, abridged:
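Recombinant human LOXL3 or LOXL4 preincubated 30 min at 37 °C with compound in 1.2 M urea/50 mM borate pH 8.2, then Amplex Red (120 µM)/HRP (1.5 U/mL) with 2 mM putrescine; fluorescence read every 2.5 min for 30 min.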

Series [4] deals with T1, Lysyl oxidase homolog 2. In words: Substrate activity at recombinant human C-terminal His-tagged […] (1-774 residues) expressed in mouse myeloma cells assessed as oxidative turnover at 30 uM measured after 30 mins by horseradish peroxidase-coupled amplex red reagent-based fluorescence assay relative to DMSO. Format: ADME, cell-based. To be noted: 0.5 h. The gist of the method: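 LOXL2 incubated with compound, no substrate present. Hydrogen peroxide generation read by Amplex Red/HRP fluorescence (ex 565, em 590 nm). Oxidative turnover at 30 min expressed relative to DMSO.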

Series [5] addresses T1, Lysyl oxidase homolog 2. Briefly: Time-dependent inhibition of recombinant human C-terminal His-tagged […] (1-774 residues) expressed in mouse myeloma cells assessed as apparent inhibition constant using putrescine as substrate by kitz-wilson plot analysis. The gist of the method:
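Recombinant human LOXL2 preincubated with inhibitor for varying times at 37 °C, then 5 mM putrescine added with 120 µM Amplex Red and 1.5 U/mL HRP. Buffer was 1.2 M urea, 50 mM sodium borate, pH 8.2. Fluorescence read every 2.5 min for 30 min. Apparent Ki and kinact derived by Kitz–Wilson analysis.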

Series [6] deals with Mus musculus. Briefly: Antifibrotic activity in CCl4-induced BALB/c mouse model of liver fibrosis assessed as reduction in liver fibrosis area at 5 to 15 mg/kg, po administered once daily at week 4 to 6 by alpha-SMA staining based microscopy. It counts as functional, organism-based. The gist of the method:
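Female BALB/c mice given CCl4 i.p. (1 mL/kg of 25% CCl4 in olive oil) twice weekly for 6 weeks; sacrificed 48 h after last dose. Test articles oral, once daily: prophylactic weeks 1-6 or therapeutic weeks 4-6; imatinib control 50 mg/kg daily weeks 1-6. One formalin-fixed liver lobe stained for Picro Sirius Red and α-SMA; fibrotic area as % of total liver area; mean ± SEM, one-way ANOVA with Dunnett's test.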

The subject of series [7] is Mus musculus. Briefly: Antifibrotic activity in ip dosed bleomycin-induced C57BL/6 mouse model of lung fibrosis assessed as reduction in Ashcroft score administered on day 7 to 27 measured on day 28 by H and E staining based microscopy. Format: functional, organism-based. The procedure, abridged: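 Female C57BL/6 mice, 6-8 weeks old, under isoflurane received intranasal bleomycin sulphate 0.05 U/mouse in PBS; controls got PBS. Once-daily i.p. treatment days 7-27, n=12/group; imatinib 50 mg/kg i.p. as comparator. Sacrifice at day 28; lung fibrosis scored by Ashcroft score.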

Consider `Cc1c(-c2cccc(S(=O)(=O)N(C)C)c2)c2cc(C(=O)O)ccc2n1C/C(F)=C/CN.Cl`, for which the IC50 at Lysyl oxidase homolog 2 [1] is 13 nM; on Lysyl oxidase homolog 2 [2] it was 9 nM; at Lysyl oxidase homolog 4 it was 280 nM. The same compound returned a bioavailability in series [3] of under 1%. Moreover, on Lysyl oxidase homolog 2 [4], the “fold change (FC)” value is listed as 1. Besides, the Ki on Lysyl oxidase homolog 2 [5] turned out to be 83 nM.

Turning to `CCOC(=O)c1ccc2c(c1)c(-c1cccc(S(=O)(=O)N(C)C)c1)c(C)n2C/C(F)=C/CN.Cl`, the inhibition entry with Mus musculus [6] was “Active”. The inhibition result in the series with Mus musculus [7] is “Dose-dependent effect”.
